Assay results reported in ChEMBL document CHEMBL1123095, “Synthesis and biological activity of 6-azacadeguomycin and certain 3,4,6-trisubstituted pyrazolo[3,4-d]pyrimidine ribonucleosides” (1985).
pEC50, pIC50: −log10 of the molar value. Calls of active or inactive are those of the source. No cut-off for these calls is given here.

What was measured:
Vero [1] = assay: In vitro antiviral activity against herpes simplex virus type 2 virus was evaluated.; format: functional; settings: Chlorocebus sabaeus, read-out: ED50 (the source's name)
L1210 [2] = assay: In vitro inhibitory dose against L1210 leukemia cells was evaluated.; format: functional; settings: Mus musculus, read-out: ID50 (the source's name)
Procedure, shortened: (§1)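 Murine leukemia L1210 or lymphoid neoplasm P388 cells were grown in RPMI 1640 with 10% fetal bovine serum and 20 mM Hepes. Cells at 1 × 10⁵ cells/mL received filter-sterilized compound dissolved in growth medium, in duplicate at log concentrations from 1×10⁻⁷ to 1×10⁻⁴ M. After 48 h at 37 °C, cells were counted on a Coulter counter. Growth was expressed as percent of untreated control, and ID₅₀ was taken as the concentration giving 50% growth inhibition.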

Vero [3] = assay: In vitro antiviral activity against Parainfluenza type 3 was evaluated.; format: functional; settings: Chlorocebus sabaeus, read-out: ED50 (the source's name)
P388 [4] = assay: In vitro inhibitory dose against P388 cells was evaluated.; format: functional; settings: Mus musculus, read-out: ID50 (the source's name); procedure, shortened: as §1
Vero [5] = assay: In vitro antiviral activity against measles virus was evaluated.; format: functional; settings: Chlorocebus sabaeus, read-out: ED50 (the source's name)
Vero [6] = assay: Toxicity level was reported; None.; format: functional, cell-based; settings: Chlorocebus sabaeus
Vero [7] = assay: In vitro antiviral activity against vaccinia virus was evaluated.; format: functional; settings: Chlorocebus sabaeus, read-out: ED50 (the source's name)
Vero [8] = assay: Toxicity level was reported.; format: functional, Chlorocebus sabaeus
Vero [9] = assay: Toxicity level was reported; none; format: functional, cell-based; settings: Chlorocebus sabaeus
L1210 [10] = assay: Percent inhibition against L1210 cell growth at concentration 10e-4 was reported; format: functional, Mus musculus
Procedure, shortened: (§2)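 L1210 murine leukemia or P388 lymphoid neoplasm cells in RPMI 1640 with 10% fetal bovine serum and 20 mM Hepes, adjusted to 1 × 10⁵ cells/mL. Compounds dissolved in medium, filter-sterilized, tested in duplicate at log concentrations 1×10⁻⁷ to 1×10⁻⁴ M. After 48 h at 37 °C, Coulter cell counts; growth as percent of untreated control; ID₅₀ is the concentration giving 50% growth inhibition.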

P388 [11] = assay: Percent inhibition against P388 cell growth at concentration 10e-4 was reported; format: functional, Mus musculus; procedure, shortened: as §2
L1210 [12] = assay: In vitro inhibitory dose against L1210 leukemia cells was evaluated; Inactive at 10e-4 concentration; format: functional, cell-based; settings: Mus musculus; procedure, shortened: as §1
P388 [13] = assay: In vitro inhibitory dose against P388 cells was evaluated; Inactive at 10e-4 concentration; format: functional, cell-based; settings: Mus musculus; procedure, shortened: as §1
L1210 [14] = assay: Percent inhibition against L1210 cell growth at concentration 10e-4 was reported.; format: functional, Mus musculus; procedure, shortened: as §1
P388 [15] = assay: Percent inhibition against P388 cell growth at concentration 10e-4 was reported; Inative at 10^-4M; format: functional, cell-based; settings: Mus musculus; procedure, shortened: as §1
P388 [16] = assay: In vitro inhibitory dose against P388 cells was evaluated; Inactive at 10^-4M; format: functional, cell-based; settings: Mus musculus; procedure, shortened: as §2
L1210 [17] = assay: In vitro inhibitory dose against L1210 leukemia cells was evaluated; Inactive at 10^-4M; format: functional, cell-based; settings: Mus musculus; procedure, shortened: as §2

N#Cc1nn(C2O[C@H](CO)[C@@H](O)[C@H]2O)c2nc(N)[nH]c(=O)c12 (some centres undefined)
pEC50 (Vero [1]): 4.00 | pIC50 (L1210 [2]): 4.66 | pEC50 (Vero [3]): 3.66 | pIC50 (P388 [4]): 4.68 | pEC50 (Vero [5]): 4.27 | Toxic level (Vero [6]): None | pEC50 (Vero [7]): 3.85

Oc1[nH]c(Br)nc2nncc1-2
Toxic level (Vero [8]): 1.6 mM | pEC50 (Vero [1]): 2.80 | pEC50 (Vero [3]): < 2.30 | pEC50 (Vero [5]): < 2.30 | pEC50 (Vero [7]): 3.37

NC(=O)c1c[se]c([C@@H]2O[C@H](CO)[C@@H](O)[C@H]2O)n1
Toxic level (Vero [9]): inactive | pEC50 (Vero [1]): 4.85 | pEC50 (Vero [3]): 5.49 | pEC50 (Vero [5]): 5.49 | pEC50 (Vero [7]): 5.01

C[S+]([O-])c1nc(O)c2c(Br)[nH]nc2n1 (centres undefined)
Toxic level (Vero [8]): >0.5 mM | pEC50 (Vero [1]): 2.92 | pEC50 (Vero [3]): < 2.30 | pEC50 (Vero [5]): < 2.30 | pEC50 (Vero [7]): 3.59

NC(=O)c1nn(C2O[C@H](CO)[C@@H](O)[C@H]2O)c2nc(N)[nH]c(=O)c12 (some centres undefined)
Inhibition (L1210 [10]): 30% | Inhibition (P388 [11]): 22% | pEC50 (Vero [1]): < 3.30 | pEC50 (Vero [3]): < 3.30 | pEC50 (Vero [5]): < 3.30 | Toxic level (Vero [6]): None | pEC50 (Vero [7]): < 3.30

NC(=O)c1[nH]nc2nc(S)nc(O)c12
pEC50 (Vero [1]): 3.74 | pEC50 (Vero [3]): 3.41 | pEC50 (Vero [5]): < 3.30 | Toxic level (Vero [6]): None

Nc1nc2c(cnn2C2O[C@H](CO)[C@@H](O)[C@H]2O)c(=O)[nH]1 (some centres undefined)
Toxic level (Vero [9]): inactive | pEC50 (Vero [1]): 2.80 | ID50 (L1210 [12]): inactive | pEC50 (Vero [3]): < 2.30 | ID50 (P388 [13]): inactive | pEC50 (Vero [7]): 3.00

CSc1nc(O)c2c(C(N)=O)[nH]nc2n1
Toxic level (Vero [8]): >0.5 mM | pEC50 (Vero [1]): 4.07 | pEC50 (Vero [3]): < 3.30 | pEC50 (Vero [5]): < 3.30 | pEC50 (Vero [7]): 3.48

COc1nc2c(c(Br)nn2C2O[C@H](CO)[C@@H](O)[C@H]2O)c(=O)[nH]1 (some centres undefined)
Toxic level (Vero [8]): 2.5 mM | pEC50 (Vero [1]): 2.80 | pEC50 (Vero [3]): < 2.60 | pEC50 (Vero [5]): < 2.60 | pEC50 (Vero [7]): 2.46

Nc1nc2c(c(Br)nn2C2O[C@H](CO)[C@@H](O)[C@H]2O)c(=O)[nH]1 (some centres undefined)
Toxic level (Vero [8]): 1.6 mM | pEC50 (Vero [1]): 3.74 | pIC50 (L1210 [2]): 4.44 | pEC50 (Vero [3]): < 2.30 | pIC50 (P388 [4]): 4.44 | pEC50 (Vero [5]): 4.70 | pEC50 (Vero [7]): 4.12

NC(=S)c1nn(C2O[C@H](CO)[C@@H](O)[C@H]2O)c2nc(N)[nH]c(=O)c12 (some centres undefined)
Inhibition (L1210 [14]): 43% | ID50 (P388 [15]): inactive | pEC50 (Vero [1]): < 2.30 | pEC50 (Vero [3]): 3.23 | pEC50 (Vero [5]): 4.19 | Toxic level (Vero [6]): None

NC(=O)c1ncn([C@@H]2O[C@H](CO)[C@@H](O)[C@H]2O)n1 [RIBAVIRIN]
Toxic level (Vero [9]): Non-toxic | pEC50 (Vero [1]): 3.72 | pEC50 (Vero [3]): 3.80 | pEC50 (Vero [5]): 4.48 | pEC50 (Vero [7]): 4.07

Oc1[nH]c(Br)nc2nnc(Br)c1-2
Toxic level (Vero [8]): >0.05 mM | pEC50 (Vero [1]): < 3.30 | pEC50 (Vero [3]): < 2.30 | pEC50 (Vero [5]): < 2.30 | pEC50 (Vero [7]): 3.62

Nc1nc2c(c(C(=O)O)nn2C2O[C@H](CO)[C@@H](O)[C@H]2O)c(=O)[nH]1 (some centres undefined)
pEC50 (Vero [1]): < 2.30 | ID50 (P388 [16]): inactive | pEC50 (Vero [3]): < 2.30 | pEC50 (Vero [5]): < 2.30 | Toxic level (Vero [6]): None | ID50 (L1210 [17]): inactive | pEC50 (Vero [7]): < 2.30
